Experimental data: ChEMBL document CHEMBL5724801, “EUbOPEN Chemogenomics Library - Multiplex” (2024)
Values joined by “and” are separate entries in the source; they are usually repeats but may differ in a detail not shown here. Identical values can stand only once.

Tested on: Fibroblast
Test: Multiplex assay against human fibroblast
Type: toxicity, cell-based
Summary of the method: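 Compound was added to live cells that had been stained at seeding with Hoechst33342, BioTracker Green Microtubule Cytoskeleton Dye, MitoTracker Red and Annexin V Alexa Fluor 680, and imaging followed on a CQ1 microscope at 37°C and 5% CO2. CellPathfinder machine-learning gating divided cells into Hoechst high-intensity objects or normal cells, normal cells into healthy, pyknosed or fragmented nuclei, and pyknosed cells into mitotic or apoptotic. Tubulin, mitochondrial-mass and membrane-permeability phenotypes are per cents of healthy-nucleus cells.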

[1] = 12 h, 1 µM, compound concentration 1 uM
[2] = 12 h, 10 µM, compound concentration 10 uM
[3] = 24 h, 1 µM, compound concentration 1 uM
[4] = 24 h, 10 µM, compound concentration 10 uM
[5] = 48 h, 1 µM, compound concentration 1 uM
[6] = 48 h, 10 µM, compound concentration 10 uM

With CCCCCCNC(=O)Nc1ccc(S(=O)(=O)Nc2ccc(CCNC[C@H](O)COc3ccc(O)cc3)cc2)cc1 [L-755507] the “Population Apoptotic (%)” value [1] was 40% and 46%, the “Population Fragmented Nuclei (%)” value [1] was 27% and 21% and the “Population Healthy Nuclei (%)” value [1] was 59%. For the same molecule, the “Population Hoechst High Intensity Objects (%)” value [1] was 1% and 3%, the “Population Membrane Permeable-Phenotype (%)” value [1] was 3% and the “Population Mitochondria Different-Phenotype (%)” value [1] was 6% and 3%. For the same molecule, the “Population Mitotic Cells (%)” value [1] was 60% and 53%, the “Population Normal (%)” value [1] was 98% and 96% and the “Population Pyknosed Nuclei (%)” value [1] was 12% and 19%. The “Population Tubulin-Different-Phenotype (%)” value [1] was 34% and 36%, the “Total Cell Count” value [1] was 198 and 160 and the “Population Apoptotic (%)” value [2] was 45% and 42%. The “Population Fragmented Nuclei (%)” value [2] was 17% and 34%, the “Population Healthy Nuclei (%)” value [2] was 72% and 48% and the “Population Hoechst High Intensity Objects (%)” value [2] was 5%. For the same molecule, the “Population Membrane Permeable-Phenotype (%)” value [2] was 0% and 1%, the “Population Mitochondria Different-Phenotype (%)” value [2] was 10% and 19% and the “Population Mitotic Cells (%)” value [2] was 54% and 57%. For the same molecule, the “Population Normal (%)” value [2] was 94%, the “Population Pyknosed Nuclei (%)” value [2] was 10% and 17% and the “Population Tubulin-Different-Phenotype (%)” value [2] was 47% and 64%. For the same molecule, the “Total Cell Count” value [2] was 218 and 172, the “Population Apoptotic (%)” value [3] was 31% and 39% and the “Population Fragmented Nuclei (%)” value [3] was 26%. The “Population Healthy Nuclei (%)” value [3] was 63% and 59%, the “Population Hoechst High Intensity Objects (%)” value [3] was 1% and 2% and the “Population Membrane Permeable-Phenotype (%)” value [3] was 0% and 3%. For the same molecule, the “Population Mitochondria Different-Phenotype (%)” value [3] was 3% and 12%, the “Population Mitotic Cells (%)” value [3] was 68% and 60% and the “Population Normal (%)” value [3] was 98% and 97%. For the same molecule, the “Population Pyknosed Nuclei (%)” value [3] was 9% and 13%, the “Population Tubulin-Different-Phenotype (%)” value [3] was 27% and 44% and the “Total Cell Count” value [3] was 196 and 176. For the same molecule, the “Population Apoptotic (%)” value [4] was 72% and 50%, the “Population Fragmented Nuclei (%)” value [4] was 21% and 38% and the “Population Healthy Nuclei (%)” value [4] was 70% and 51%. The “Population Hoechst High Intensity Objects (%)” value [4] was 8% and 4%, the “Population Membrane Permeable-Phenotype (%)” value [4] was 0% and 3% and the “Population Mitochondria Different-Phenotype (%)” value [4] was 8% and 19%. The “Population Mitotic Cells (%)” value [4] was 27% and 50%, the “Population Normal (%)” value [4] was 91% and 95% and the “Population Pyknosed Nuclei (%)” value [4] was 8% and 9%. The “Population Tubulin-Different-Phenotype (%)” value [4] was 38% and 65%, the “Total Cell Count” value [4] was 232 and 168 and the “Population Apoptotic (%)” value [5] was 62% and 53%. The “Population Fragmented Nuclei (%)” value [5] was 28% and 33%, the “Population Healthy Nuclei (%)” value [5] was 63% and 58% and the “Population Hoechst High Intensity Objects (%)” value [5] was 3% and 4%. The “Population Membrane Permeable-Phenotype (%)” value [5] was 0% and 1%, the “Population Mitochondria Different-Phenotype (%)” value [5] was 4% and 6% and the “Population Mitotic Cells (%)” value [5] was 37% and 46%. The “Population Normal (%)” value [5] was 96% and 95%, the “Population Pyknosed Nuclei (%)” value [5] was 8% and the “Population Tubulin-Different-Phenotype (%)” value [5] was 31% and 33%. For the same molecule, the “Total Cell Count” value [5] was 201 and 170, the “Population Apoptotic (%)” value [6] was 79% and 71% and the “Population Fragmented Nuclei (%)” value [6] was 19% and 42%. For the same molecule, the “Population Healthy Nuclei (%)” value [6] was 69% and 53%, the “Population Hoechst High Intensity Objects (%)” value [6] was 6% and 3% and the “Population Membrane Permeable-Phenotype (%)” value [6] was 1% and 5%. For the same molecule, the “Population Mitochondria Different-Phenotype (%)” value [6] was 8% and 11%, the “Population Mitotic Cells (%)” value [6] was 20% and 28% and the “Population Normal (%)” value [6] was 93% and 96%. For the same molecule, the “Population Pyknosed Nuclei (%)” value [6] was 10% and 3%, the “Population Tubulin-Different-Phenotype (%)” value [6] was 49% and 55% and the “Total Cell Count” value [6] was 240 and 184.

In the case of CN1CCN2c3ncccc3Cc3ccccc3C2C1 (centres undefined) [MIRTAZAPINE], the “Population Apoptotic (%)” value [1] is reported as 44% and 33%, the “Population Fragmented Nuclei (%)” value [1] is reported as 10% and 24% and the “Population Healthy Nuclei (%)” value [1] is reported as 77% and 47%. For the same molecule, the “Population Hoechst High Intensity Objects (%)” value [1] was 3%, the “Population Membrane Permeable-Phenotype (%)” value [1] was 0% and 4% and the “Population Mitochondria Different-Phenotype (%)” value [1] was 6% and 5%. For the same molecule, the “Population Mitotic Cells (%)” value [1] was 56% and 66%, the “Population Normal (%)” value [1] was 96% and the “Population Pyknosed Nuclei (%)” value [1] was 12% and 27%. For the same molecule, the “Population Tubulin-Different-Phenotype (%)” value [1] was 24% and 45%, the “Total Cell Count” value [1] was 213 and 156 and the “Population Apoptotic (%)” value [2] was 44% and 28%. For the same molecule, the “Population Fragmented Nuclei (%)” value [2] was 19% and 27%, the “Population Healthy Nuclei (%)” value [2] was 69% and 40% and the “Population Hoechst High Intensity Objects (%)” value [2] was 1% and 6%. For the same molecule, the “Population Membrane Permeable-Phenotype (%)” value [2] was 0% and 16%, the “Population Mitochondria Different-Phenotype (%)” value [2] was 8% and 7% and the “Population Mitotic Cells (%)” value [2] was 55% and 71%. The “Population Normal (%)” value [2] was 98% and 93%, the “Population Tubulin-Different-Phenotype (%)” value [2] was 30% and 60% and the “Total Cell Count” value [2] was 168 and 140. The “Population Apoptotic (%)” value [3] was 47% and 48%, the “Population Healthy Nuclei (%)” value [3] was 82% and 50% and the “Population Hoechst High Intensity Objects (%)” value [3] was 5% and 0%. The “Population Membrane Permeable-Phenotype (%)” value [3] was 0% and 10%, the “Population Mitochondria Different-Phenotype (%)” value [3] was 5% and 10% and the “Population Mitotic Cells (%)” value [3] was 52% and 51%. For the same molecule, the “Population Normal (%)” value [3] was 94% and 99%, the “Population Pyknosed Nuclei (%)” value [3] was 10% and 23% and the “Population Tubulin-Different-Phenotype (%)” value [3] was 31% and 36%. The “Total Cell Count” value [3] was 201 and 153, the “Population Apoptotic (%)” value [4] was 50% and 46% and the “Population Fragmented Nuclei (%)” value [4] was 19% and 29%. For the same molecule, the “Population Healthy Nuclei (%)” value [4] was 72% and 46%, the “Population Hoechst High Intensity Objects (%)” value [4] was 4% and 5% and the “Population Membrane Permeable-Phenotype (%)” value [4] was 0% and 15%. The “Population Mitochondria Different-Phenotype (%)” value [4] was 9% and 1%, the “Population Mitotic Cells (%)” value [4] was 50% and 53% and the “Population Normal (%)” value [4] was 95% and 94%. The “Population Tubulin-Different-Phenotype (%)” value [4] was 30% and 68%, the “Total Cell Count” value [4] was 186 and 136 and the “Population Apoptotic (%)” value [5] was 60% and 50%. For the same molecule, the “Population Fragmented Nuclei (%)” value [5] was 15% and 36%, the “Population Healthy Nuclei (%)” value [5] was 73% and 45% and the “Population Hoechst High Intensity Objects (%)” value [5] was 7% and 2%. For the same molecule, the “Population Membrane Permeable-Phenotype (%)” value [5] was 0% and 11%, the “Population Mitochondria Different-Phenotype (%)” value [5] was 4% and 12% and the “Population Mitotic Cells (%)” value [5] was 39% and 50%. For the same molecule, the “Population Normal (%)” value [5] was 92% and 97%, the “Population Pyknosed Nuclei (%)” value [5] was 11% and 17% and the “Population Tubulin-Different-Phenotype (%)” value [5] was 31% and 56%. The “Total Cell Count” value [5] was 213 and 161, the “Population Apoptotic (%)” value [6] was 66% and 33% and the “Population Fragmented Nuclei (%)” value [6] was 17% and 46%. For the same molecule, the “Population Healthy Nuclei (%)” value [6] was 73% and 41%, the “Population Hoechst High Intensity Objects (%)” value [6] was 5% and 2% and the “Population Membrane Permeable-Phenotype (%)” value [6] was 0% and 8%. For the same molecule, the “Population Mitochondria Different-Phenotype (%)” value [6] was 9% and 2%, the “Population Mitotic Cells (%)” value [6] was 33% and 66% and the “Population Normal (%)” value [6] was 94% and 97%. The “Population Pyknosed Nuclei (%)” value [6] was 9% and 12%, the “Population Tubulin-Different-Phenotype (%)” value [6] was 36% and 60% and the “Total Cell Count” value [6] was 176 and 120.
